Compound activity from PubChem.
Arrestin-AP2 inh: blocks beta-arrestin peptide binding to AP2 adaptin | FITC-arrestin peptide / GST-AP2 beads, flow cytometry; AP2 beta2 appendage carries R879A mutation | inhibition, % at 10 µM | hit rate 0.31% among 340,000 | AID 504490;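 active = inhibition above a set limit, near 3 SD of compounds lacking own fluorescence, cut at about 54% in these data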
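system = GST-tagged AP2 beta2-adaptin appendage (R879A) on 4 µm glutathione beads | reagent = FITC-labelled arrestin peptide probe, 50 nM final | schedule = compound with beads 12 min RT, then probe 1 h RT | signal = HyperCyt-sampled flow cytometry, FL1 channel, ex 488/em 535 nm | read-out = percent response from loss of bead-bound FITC fluorescence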
STK33 inh: inhibitors of human STK33 kinase | Q9BYT3 | purified STK33, MBP phosphorylation, ADP-Glo luminescence | inhibition, % at 10 µM | hit rate 0.073% among 320,000;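 active = inhibition at or above 25%, using the most active replicate where run in duplicate; inactive = inhibition below 25%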
DYRK1A inh: inhibitors of rat Dyrk1A kinase | inhibition, % at 12.5 µM | hit rate 0.43% among 310,000 | Q63470 | ADP-Glo luminescence, NFATc1 peptide; in the data active = inhibition above about 50%
GSK3beta inhib: blocks human GSK3beta kinase activity | P49841 | GST-GSK3beta kinase, ADP-Glo luminescence, 60 min; hits give low values | activity score (negative = inhibition), % at 10 µM | hit rate 0.038% among 300,000 | AID 2097;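 active = more than half of replicate wells score below -50%, meaning over 50% inhibition versus plate controls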
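Assay system: GST-tagged human GSK3beta kinase, cell-free; Input: 1.6 ng GSK3beta; Medium: Tris/MgCl2 kinase buffer; Timing: 60 min enzyme reaction, room temperature; Signal: ADP-Glo luminescence quantifying ADP generated by kinase; Evaluation: score relative to plate controls; Benchmarks: DMSO neutral wells and GW8510 at 20 µM as positive.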
Rin1-Abl PPI inh: inhibitors of human Rin1-Abl protein interaction. inhibition, % at 7.35 µM. hit rate 0.4% among 360,000. TR-FRET Rin1/Abl binding, biochemical. AID 588664. P00519+Q13671; in the data active = inhibition above about 5%, passing the limit was not always enough
GSK3 alpha inh: inhibitors of human GSK-3 alpha kinase | ADP-Glo luminescence, 60 min | P49840 | hit rate 0.1% among 320,000 | inhibition, % at 10 µM;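 active = more than half of replicates show inhibition above 20%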;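 note: GST-tagged GSK-3 alpha with peptide substrate and 25 µM ATP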
Target sequence (P49840 whole entry, looked up): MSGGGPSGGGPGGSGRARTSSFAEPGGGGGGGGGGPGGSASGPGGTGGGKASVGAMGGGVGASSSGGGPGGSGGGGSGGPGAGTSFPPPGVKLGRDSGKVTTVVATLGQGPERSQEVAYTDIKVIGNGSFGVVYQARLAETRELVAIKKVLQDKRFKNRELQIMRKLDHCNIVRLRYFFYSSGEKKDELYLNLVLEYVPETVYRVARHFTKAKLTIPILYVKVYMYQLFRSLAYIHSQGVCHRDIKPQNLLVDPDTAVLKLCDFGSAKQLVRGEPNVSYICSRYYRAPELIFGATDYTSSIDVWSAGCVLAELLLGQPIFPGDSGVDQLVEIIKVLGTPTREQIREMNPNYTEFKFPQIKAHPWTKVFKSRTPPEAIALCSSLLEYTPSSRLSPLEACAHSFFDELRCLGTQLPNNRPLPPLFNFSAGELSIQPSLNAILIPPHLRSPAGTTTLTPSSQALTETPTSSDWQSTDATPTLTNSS
Arr-AP2 CP1: inhibitors of human beta-arrestin and AP2 interaction | shares compounds with Arrestin-AP2 inh | GST-AP2 beads, FITC arrestin peptide binding, flow cytometry; GST-fused beta2-adaptin appendage, R879A mutant | inhibition, % at 10 µM | hit rate 2% among 1,300 | AID 504908;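 active = inhibition above a set limit, roughly 3 SD of non-fluorescent compound noise, cut at about 38% in these data; inactive = inhibition at or below that limit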;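 note: loss of bead fluorescence from 50 nM FITC arrestin peptide bound to appendage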
GST GSH counter: GST-GSH bead binding interference, counter-screen; hit rate 2% among 1,300; AID 588338; GST-fluorescein binding to GSH beads, fluorescence; shares compounds with Arrestin-AP2 inh; inhibition, % at 10 µM;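 active = inhibition above 50%, about 3 SD of the inhibition seen with non-fluorescent compounds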;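 note: fluorescein maleimide labelled GST captured on 4 micron glutathione beads; higher means more loss of bead fluorescence from quenching or blocked binding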
Of the large screens only hits and unclear results are named; the others gave an inactive call (follow-up assays come after a bar, where shown). Compounds with a hit are over-represented: about 0.99% of the library has one in this group of screens.

COc1ccc(Cl)cc1NC(=O)NCCN1CCNC1=O	Arrestin-AP2 inh 60 (no result: DYRK1A inh) | Arr-AP2 CP1 inactive | GST GSH counter inactive
N#Cc1ccc(CSc2ccccn2)c(Cl)c1	Arrestin-AP2 inh 63 | Arr-AP2 CP1 inactive | GST GSH counter inactive
Cc1ccc(S(=O)(=O)NC(C(=O)Oc2ccc3c(C)c(Cl)c(=O)oc3c2)c2ccccc2)cc1 (configuration not stated)	none
Clc1ccccc1CN1CCN(c2ncccn2)CC1	Arrestin-AP2 inh 58 | Arr-AP2 CP1 inactive | GST GSH counter inactive
CCOC(=O)C1CCN(c2cc3c(cc2NC(=O)c2cc(OC)ccc2Br)n(C)c(=O)n3C)CC1	none | Arr-AP2 CP1 inactive | GST GSH counter inactive
c1ccc2c(Cn3ccnc3)cccc2c1	none
Cc1occc1C(=O)NCc1cccs1	Arrestin-AP2 inh 77.9 | Arr-AP2 CP1 inactive | GST GSH counter inactive
CCOc1ccc2oc(C(=O)NCC(c3ccco3)N(C)C)c(C)c2c1 (configuration not stated)	none (no result: STK33 inh, GSK3beta inhib, GSK3 alpha inh)
CC1Cc2ccccc2N1S(=O)(=O)c1cccc(C(=O)NC2CC2)c1 (configuration not stated)	Arrestin-AP2 inh 89 | Arr-AP2 CP1 inactive | GST GSH counter inactive
CC(=O)c1ccc(-n2ccc(=O)cc2)cc1	Arrestin-AP2 inh 60 | Arr-AP2 CP1 inactive | GST GSH counter inactive
Cc1ccnc(NC(=O)c2cccc(S(=O)(=O)N3CCCC3)c2)c1	Arrestin-AP2 inh 60 | Arr-AP2 CP1 inactive | GST GSH counter inactive
C=CCn1cc(C(=O)N2CCN(C)CC2)c(=O)c2cc(S(=O)(=O)N(CC)CC)ccc21	none
COCCN(C(=O)CCCC(=O)Nc1ccccn1)C(C(=O)NC1CCCCC1)c1ccc(C)cc1 (configuration not stated)	Arrestin-AP2 inh 100.5 | Arr-AP2 CP1 inactive | GST GSH counter inactive
CN(CCOc1ccccc1)C(=O)c1cc([N+](=O)[O-])cc([N+](=O)[O-])c1	Arrestin-AP2 inh 60.2 | Arr-AP2 CP1 inactive | GST GSH counter inactive
C/C(=N\NC(=O)c1cc(-c2ccncc2)nc2ccccc12)c1ccc(N2CCOCC2)cc1	Arrestin-AP2 inh 111.0 | Arr-AP2 CP1 inactive | GST GSH counter inactive
CC1CN(S(=O)(=O)c2ccc(CN3C(=O)c4cccnc4C3=O)cc2)c2ccccc2O1 (configuration not stated)	Arrestin-AP2 inh 59.4 | Arr-AP2 CP1 inactive | GST GSH counter inactive
Cc1ncoc1C(=O)N1CCCC(N2CCN(c3ccccc3F)CC2)C1 (configuration not stated)	none (no result: DYRK1A inh)
Cn1c(N)c(C(=O)COC(=O)c2ccc(Br)o2)c(=O)n(C)c1=O	none | Arr-AP2 CP1 inactive | GST GSH counter inactive
COc1ccccc1NC(=O)C(C)Sc1nccn1C (configuration not stated)	none (no result: GSK3beta inhib)
CC(NC(=O)C12CC3CC(CC(C3)C1)C2)c1ccc2c(c1)OCCO2 (configuration not stated)	none
CCN(CC)S(=O)(=O)c1cc(C(=O)N=c2sccn2C)ccc1OC	none
C[C@H]1CCCCO[C@@H](CN(C)S(=O)(=O)c2ccc(Cl)cc2)[C@@H](C)CN([C@@H](C)CO)C(=O)c2cc(NS(=O)(=O)c3ccccc3)ccc2O1	none (no result: Arrestin-AP2 inh, STK33 inh, DYRK1A inh, GSK3beta inhib, GSK3 alpha inh)
CCc1cccc(NC(=O)Cn2c(=O)oc3cc(S(=O)(=O)N4CCOCC4)ccc32)c1	none
C=CCSc1nnc(NC(=O)C2CC(=O)N(Cc3ccc(C)cc3)C2)s1 (configuration not stated)	Arrestin-AP2 inh 56 (no result: GSK3beta inhib) | Arr-AP2 CP1 inactive | GST GSH counter inactive
Cn1nc(C(=O)NC2CCCC2)c2ccccc2c1=O	Arrestin-AP2 inh 69 (no result: STK33 inh, GSK3beta inhib, GSK3 alpha inh) | Arr-AP2 CP1 inactive | GST GSH counter inactive
CCN(c1ccccc1)S(=O)(=O)c1ccc(Cl)c(C(=O)NCc2ccco2)c1	none (no result: GSK3beta inhib)
Cc1noc(C)c1CSCC(=O)Nc1ccccc1N1CCCC1	none (no result: STK33 inh, DYRK1A inh, GSK3beta inhib, GSK3 alpha inh)
Cc1cc(C(=O)OCC(=O)Nc2ccccc2C(F)(F)F)on1	none (no result: DYRK1A inh, GSK3beta inhib)
